The full list was thinned out, with hits kept by preference.
Dyrk1A ADPGlo: inhibitors of rat Dyrk1A kinase | ADP-Glo luminescence, NFATc1 peptide | inhibition, % at 12.5 µM | 0.43% of 310,000 active | Q63470; in the data active = inhibition above about 50%;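 note: plate controls were vehicle with enzyme for no effect and no enzyme for full effect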
GSK3 alpha inh: human GSK-3 alpha kinase inhibition | P49840 | ADP-Glo luminescence, 60 min | inhibition, % at 10 µM | 0.1% of 320,000 active | AID 2650;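 active = more than half of replicates show inhibition above 20%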;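 note: GST-tagged GSK-3 alpha with peptide substrate and 25 µM ATP; 0% = DMSO neutral wells and 100% = GW8510 positive control wells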
Target sequence (P49840 whole entry, looked up): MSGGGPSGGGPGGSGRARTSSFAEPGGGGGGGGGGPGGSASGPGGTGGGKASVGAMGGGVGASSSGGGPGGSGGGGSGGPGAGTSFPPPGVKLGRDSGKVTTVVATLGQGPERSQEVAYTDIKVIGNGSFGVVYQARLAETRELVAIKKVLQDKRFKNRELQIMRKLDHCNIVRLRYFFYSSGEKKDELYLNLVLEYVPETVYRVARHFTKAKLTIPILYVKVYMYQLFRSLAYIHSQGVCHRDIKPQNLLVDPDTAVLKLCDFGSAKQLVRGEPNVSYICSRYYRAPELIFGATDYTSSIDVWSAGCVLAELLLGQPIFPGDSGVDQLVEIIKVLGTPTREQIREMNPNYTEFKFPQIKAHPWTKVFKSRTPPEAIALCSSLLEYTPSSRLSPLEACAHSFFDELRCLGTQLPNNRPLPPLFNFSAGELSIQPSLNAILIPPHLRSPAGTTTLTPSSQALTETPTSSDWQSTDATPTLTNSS
GSK3beta inhib: human GSK3beta kinase inhibition; P49841; GST-GSK3beta kinase, ADP-Glo luminescence, 60 min; active compounds read low; activity score (negative = inhibition), % at 10 µM; 0.038% of 300,000 active;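 active = more than half of replicate wells score below -50%, meaning over 50% inhibition versus plate controls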;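 note: 0% = median DMSO wells and -100% = median GW8510 positive control wells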
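Test system: GST-tagged human GSK3beta kinase, cell-free; evaluation: activity score scaled between in-plate DMSO and GW8510 controls; measured by: ADP-Glo luminescence; incubation: 60 min reaction, RT; benchmarks: DMSO and 20 µM GW8510; reagent: peptide substrate plus 25 µM ATP (final); medium: Tris/MgCl2 kinase buffer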
STK33 kinase inh: blocks human STK33 kinase activity | Q9BYT3 | 0.073% of 320,000 active | AID 2661 | inhibition, % at 10 µM | purified STK33, MBP phosphorylation, ADP-Glo luminescence;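 active = inhibition at or above 25%, using the most active replicate where run in duplicate; inactive = inhibition below 25%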
The depositor's hits bear a star; nt = no result given; ! = a repeat was not active.

SMILES | Dyrk1A ADPGlo | GSK3 alpha inh | GSK3beta inhib | STK33 kinase inh
CCc1c(C)c(C#N)c2nc3ccccc3n2c1NCc1ccccn1 | 1.1 | 81.4* | 0.4 | 3.9
CC(C)CNc1nc(N)c([N+](=O)[O-])c(NCC2CCCO2)n1 (configuration not stated) | -1.5 | 58.9* | -36.5 | 1.2
Nc1nc(Nc2ccc(Cl)cc2)nc(NCCO)c1[N+](=O)[O-] | nt | 54.7* | -15.9 | 3.4
O=C(CSc1ccc(Br)cc1)Nc1ccc(N2CCOCC2)cc1 | 1.1 | -0.2 | 1.6 | -3.7
Cn1c(SCC(=O)NC2CC2)nnc1-c1cccs1 | 9.8 | -1.3 | -0.9 | -1.3
O=C(CN1C(=O)CCC1=O)Nc1cccc2c1C(=O)NC2=O | 2.2 | 97.7* | -80.3* | -1.3
COc1ccccc1NC(=O)N1CCCC1C(=O)NCc1ccccc1Cl (configuration not stated) | -3.7 | -1.0 | 2.2 | -0.8
COCCCNc1nc(N)c([N+](=O)[O-])c(NCc2ccccc2)n1 | 10.8 | 3.1 | -1.4 | -1.7
C=CCNC(=O)c1sccc1Oc1ccc(F)cc1[N+](=O)[O-] | -0.8 | 4.8 | 1.6 | 0.0
CCCc1cc(-c2[nH]ncc2-c2ccc3c(c2)OCCCO3)c(O)cc1O | 58.4* | 2.2 | -3.2 | 2.0
NS(=O)(=O)c1ccc(CCNC(=O)c2cc([N+](=O)[O-])ccc2N2CCCCC2)cc1 | 1.5 | -4.2 | -2.0 | 1.0
O=S(=O)(c1cnc[nH]1)N1CCN(c2ccc(F)cc2)CC1 | -1.6 | -4.9 | 2.1 | -0.5
COc1cc(/C=N/n2c(-c3n[nH]c4c3CCC4)n[nH]c2=S)ccc1O | -5.1 | 15.9 | -0.1 | 40.5*
COCCCNc1nc(N)c([N+](=O)[O-])c(Nc2ccccc2OC)n1 | 15.7 | 74.0* | -47.7 | -0.1
COc1cccc(/C=C2/Sc3ccc(C(=O)NCCN4CCCC4)cc3NC2=O)c1 | 17.6 | 0.9 | -67.4* | 0.9
CC(C)CCNc1nc(N)c([N+](=O)[O-])c(NCCO)n1 | nt | 79.5* | -67.4* | 3.1
Cc1cc(N2C(=O)c3ccc(C(=O)Nc4ccc(O)cc4C(=O)O)cc3C2=O)no1 | -8.4 | 0.5 | -1.0 | 32.5*
CCOc1ccc(S(=O)(=O)N2CCN(C(=O)c3cc(C4CC4)nn3-c3ccccc3)CC2)cc1 | -9.2 | nt | nt | nt
CN1CCN(c2nc(-c3ccccc3O)nc3ccccc23)CC1 | -0.9 | 4.8 | -1.2 | 32.2*
CCC(C)Nc1nc(N)c([N+](=O)[O-])c(NCCO)n1 (configuration not stated) | 13.3 | 72.6* | -1.0 | 0.6
CCc1c(C)c(C#N)c2nc3ccccc3n2c1NCCOC | 18.9 | -1.6 | -1.8 | -0.5
O=C(NCCCN1CCCCC1)c1ccc2c(c1)NC(=O)c1ccccc1S2 | 4.1 | 6.0 | -4.2 | 3.2
CCCCCCCCCCCCCCCCn1cc[n+](C)c1 | 0.2 | 24.3 | -17.8 | 26.8*!
Cc1nn(C)cc1/C=C/C(=O)c1ccc(O)cc1 | 10.0 | 6.5 | -0.5 | 31.3*
CCOc1cc(C(=S)N2CCCC2)ccc1OCC(=O)Nc1c(C)cc(C)cc1C | -4.9 | -0.8 | -2.7 | -4.0
SMILES | Dyrk1A ADPGlo | GSK3 alpha inh | GSK3beta inhib | STK33 kinase inh
CCN1CCN(c2nc(-c3ccccc3Cl)nc3ccccc23)CC1 | 15.2 | 3.2 | -4.0 | 0.8
CCN(CC)CCNC(=O)c1ccc(NC(=O)C2CCN(c3ncnc4sc(C)c(C)c34)CC2)cc1 | 31.6 | 53.3* | 3.1 | 3.1
CCOC(=O)c1cnc2ccc(C(=O)OC)cc2c1Nc1ccc(C(=O)O)cc1 | 15.0 | 14.2 | 0.3 | 2.8
CC(C)CC1NC(=O)N(CC(=O)N(C)C2CCCCC2)C1=O (configuration not stated) | -5.2 | -3.2 | nt | -1.4
C=CCNC(=O)Cn1c(=O)c2c(ncn2CCC(C)C)n(Cc2ccccc2)c1=O | 4.6 | 0.5 | 1.4 | -0.4
Cc1ccc(N(CC(O)CN2CCCCC2)S(=O)(=O)c2ccccc2)cc1 (configuration not stated) | -1.7 | 94.2* | 1.3 | -1.7
O=C(CCCCC(=O)NN=Cc1ccc(Cl)cc1)NN=Cc1ccc(Cl)cc1 | -2.8 | nt | nt | nt
O=C1CCNc2cc3ccccc3cc21 | 76.1* | 6.5 | 2.4 | 1.9
COc1ccc(Nc2nc(N3CCCC3)c3ccccc3n2)cc1 | 15.3 | 1.8 | -4.1 | 3.0
CC(C)(C)C1=NN=C2c3ccccc3C(=O)C21 (configuration not stated) | 1.4 | 10.4 | -3.3 | 30.0*
COc1cc(/C=N/n2c(-c3ccccc3)n[nH]c2=S)ccc1O | 38.8 | 4.7 | 1.0 | 46.2*
COc1ccc(-c2cc(-c3nnc(-c4ccncc4)o3)c3ccccc3n2)cc1 | -5.8 | -1.7 | -1.5 | -1.8
Cc1ccc(-c2onc3ccc(C=O)cc23)cc1 | 13.2 | 11.0 | -17.9 | 2.1
CC12CCC(C(=O)Nc3nccs3)(OC1=O)C2(C)C (configuration not stated) | -1.4 | -2.7 | 1.6 | -1.4
CCOC(=O)c1cnc2ccc(OC)cc2c1Nc1ccc(N2CCN(C)CC2)cc1 | 43.8 | 84.0* | -59.0* | -0.3
c1cncc(Nc2nc(-c3cccnc3)cs2)c1 | 31.6 | 9.6 | -10.6 | 34.0*
CCCn1nc(NC(=O)C(C)(C)C)c2cc3cc(OC)ccc3nc21 | 31.5 | 65.5* | -41.8 | 1.0
CCCNCC1COc2ccccc2O1 (configuration not stated) | nt | 5.8 | -52.4* | -0.5
COc1ccc2oc3cc(C)[n+]([O-])c(-c4ccc(C)cc4)c3c2c1 | 20.8 | 52.7* | -55.1* | 1.4
COc1cccc(/C=C2/Sc3ccc(C(=O)NCCCN4CCCC4)cc3NC2=O)c1 | 20.4 | 83.8* | -83.1* | 10.5
Cc1ccc(-c2oc3ncnc(N)c3c2-c2ccc(C)cc2)cc1 | -2.2 | -2.2 | 27.0 | 0.1
O=C(c1cc2cc(Cl)ccc2[nH]1)N1CCN(Cc2ccc3c(c2)OCO3)CC1 | 0.4 | -0.4 | 5.6 | -0.6
Clc1cnc(N/N=C/c2cccs2)c(Cl)c1 | 4.1 | 0.1 | 3.5 | 1.0
CCN(CC)c1ccc(Nc2nc(N3CCOCC3)c3ccccc3n2)cc1 | 6.7 | 1.0 | -0.3 | 27.9*
c1ccc2c(c1)CCN(c1nc(CN3CCOCC3)nc3sc4c(c13)CCCC4)C2 | 4.2 | 1.1 | 1.5 | -1.4
Cc1ccc(S(=O)(=O)N(CC(O)CN2CCCC2)c2ccccc2)cc1 (configuration not stated) | 5.9 | -1.3 | 5.1 | -0.7
Cc1ccc(SCC(=O)OC(C)C(=O)NCc2ccccc2)cc1 (configuration not stated) | 0.3 | nt | 3.3 | nt
CC(CC(=O)Nc1ncc([N+](=O)[O-])s1)c1ccccc1 (configuration not stated) | nt | 52.2* | -20.2 | -2.4
N=C1/C(=C/c2ccc(-c3cccc(C(=O)O)c3)o2)C(=O)N=C2SC(CC(=O)N3CCOCC3)=NN12 | 79.2* | 4.0 | 3.8 | 6.4
O=C(c1oc2ccccc2c1CSCc1ccccc1)N1CCN(c2ncccn2)CC1 | 3.1 | -6.6 | 2.0 | -1.6

Bioassay records deposited in PubChem by Broad Institute.
